In ChEMBL document CHEMBL1144139, “Immunosuppressive diterpenoids from Tripterygium wilfordii” (1999):
Activity calls are given as the source filed them. The calls are words filed in the database; no cut-off is given here.

How the values were obtained:
Type in all cases: functional
PBMC [1] = assay: Immunosuppressive activity against human PBMC assessed as inhibition of LPS-induced IL4 production at 10 ug/ml after 24 hrs by ELISA
How it was run: (§1)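 Heparinized whole blood from healthy volunteers, diluted to 30% in RPMI-1640 with penicillin/streptomycin, was mixed in equal volumes with LPS solution (3 µg/mL) and sample (3 mg/mL DMSO stock diluted 1:100; DMSO-only control). Incubated at 37 °C, 5% CO2. Supernatant cytokines measured by ELISA. Inhibition (%) = […] versus solvent control.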

PBMC [2] = assay: Immunosuppressive activity against human PBMC assessed as inhibition of LPS-induced IL8 production at 10 ug/ml after 24 hrs by ELISA; how it was run: as §1
PBMC [3] = assay: Immunosuppressive activity against human PBMC assessed as inhibition of LPS-induced IL1-beta production at 10 ug/ml after 24 hrs by ELISA; how it was run: as §1
PBMC [4] = assay: Immunosuppressive activity against human PBMC assessed as inhibition of LPS-induced IFN-gamma production at 10 ug/ml after 24 hrs by ELISA; how it was run: as §1
PBMC [5] = assay: Immunosuppressive activity against human PBMC assessed as inhibition of LPS-induced IL2 production at 10 ug/ml after 24 hrs by ELISA; how it was run: as §1
PBMC [6] = assay: Immunosuppressive activity against human PBMC assessed as inhibition of LPS-induced TNFalpha production at 10 ug/ml after 24 hrs by ELISA; how it was run: as §1
PBMC [7] = assay: Immunosuppressive activity against human PBMC assessed as inhibition of LPS-induced TNFalpha production at 0.3 ug/ml after 24 hrs by ELISA
PBMC [8] = assay: Immunosuppressive activity against human PBMC assessed as inhibition of LPS-induced IFN-gamma production at 0.3 ug/ml after 24 hrs by ELISA
PBMC [9] = assay: Immunosuppressive activity against human PBMC assessed as inhibition of LPS-induced IL8 production at 0.3 ug/ml after 24 hrs by ELISA
PBMC [10] = assay: Immunosuppressive activity against human PBMC assessed as inhibition of LPS-induced IL1-beta production at 0.3 ug/ml after 24 hrs by ELISA
PBMC [11] = assay: Immunosuppressive activity against human PBMC assessed as inhibition of LPS-induced IL2 production at 0.3 ug/ml after 24 hrs by ELISA
PBMC [12] = assay: Immunosuppressive activity against human PBMC assessed as inhibition of LPS-induced IL4 production at 0.3 ug/ml after 24 hrs by ELISA

Row | Structure (SMILES) | inhibition at 10 µg/mL (PBMC [1]) [%] | inhibition at 10 µg/mL (PBMC [2]) [%] | inhibition at 10 µg/mL (PBMC [3]) [%] | inhibition at 10 µg/mL (PBMC [4]) [%] | inhibition at 10 µg/mL (PBMC [5]) [%] | inhibition at 10 µg/mL (PBMC [6]) [%] | Activity (PBMC [1]) | Activity (PBMC [2]) | Activity (PBMC [3]) | Activity (PBMC [4]) | Activity (PBMC [5]) | Activity (PBMC [6]) | other results
1 | C[C@@]12CCC[C@@](C)(C(=O)O)[C@@H]1CC[C@@]13C[C@@H](CC[C@H]12)[C@@H](CO)C3 | 56.2 | 4.2 | -6.1 | 34 | 35 | 0 | – | – | – | – | – | – | –
2 | C=C[C@]1(C)CC[C@@H]2[C@@]3(C)CCC[C@@](C)(C(=O)O)[C@@H]3CC[C@@]2(C)O1 | 95.4 | 65.2 | 36.1 | 94 | 100 | 49.9 | – | – | – | – | – | – | –
3 | C=C1C[C@H]2[C@@](C)(CO)C(=O)CC[C@]2(C)c2c(O)cc(C(C)C)c(OC)c21 | – | – | – | – | – | – | inactive | inactive | inactive | inactive | inactive | inactive | –
4 | CC(C)c1ccc2c(c1)CC[C@H]1[C@@](C)(CO)[C@@H](O)CC[C@]21C | – | – | – | – | – | – | inactive | inactive | inactive | inactive | inactive | inactive | –
5 | C[C@@]12CCC[C@@](C)(C(=O)O)[C@@H]1CC[C@@]13C[C@@H](CC[C@H]12)[C@](C)(O)C3 | – | – | – | – | – | – | inactive | inactive | inactive | inactive | inactive | inactive | –
6 | C[C@]12C=CC(=O)C=C1CC[C@@H]1[C@@H]2[C@@H](O)C[C@@]2(C)[C@H]1CC[C@]2(O)C(=O)CO [PREDNISOLONE] | – | – | – | – | – | – | – | – | – | – | – | – | inhibition at 0.3 µg/mL (PBMC [7]): 88.5%; inhibition at 0.3 µg/mL (PBMC [8]): 95.4%; inhibition at 0.3 µg/mL (PBMC [9]): 90.3%; inhibition at 0.3 µg/mL (PBMC [10]): 88.5%; inhibition at 0.3 µg/mL (PBMC [11]): 93.9%; inhibition at 0.3 µg/mL (PBMC [12]): 96.1%
7 | C[C@@]1(O)C[C@@]23CC[C@H]4[C@@]5(CCC[C@]4(C)C(=O)OC5)[C@@H]2CC[C@H]1C3 [TRIPTERIFORDIN] | 95.7 | 96.6 | 75.7 | 98.6 | 97.9 | 76.8 | – | – | – | – | – | – | –
8 | C=C1C[C@H]2[C@@](C)(CO)C(=O)CC[C@]2(C)c2cc(O)c(C(C)C)cc21 [TRIPTOBENZENE M] | 40.1 | -29.1 | 13.5 | 54.1 | 55.6 | 7.5 | – | – | – | – | – | – | –
9 | CC(C)c1ccc2c(c1)C(=O)C[C@H]1[C@@](C)(CO)C(=O)CC[C@]21C [TRIPTOBENZENE N] | -52.2 | 15.4 | 37.9 | 42.3 | 64.5 | 13.3 | – | – | – | – | – | – | –
10 | C=C1C[C@H]2[C@@](C)(CO)[C@@H](O)CC[C@]2(C)C2=C1C(=O)C(C(C)C)=CC2=O [TRIPTOQUINONE C] | 66.4 | -24.6 | 16.4 | 89 | 64 | -29.5 | – | – | – | – | – | – | –
